One may read the pKB as the KB on a negative log10 scale, so that one unit is a factor of ten. As a reminder, the Ki is a measure of affinity in units of concentration, obtained from inhibition or displacement. Low readings indicate higher affinity, high ones lower affinity.

The target of assay [1] is Histamine H3 receptor (Cavia porcellus) (UniProt Q9JI35). The assay can be described thus: Tested in vitro against histamine H3 receptor mediated inhibition of cholinergic neurogenic contractions in isolated guinea pig ileum. It is filed as functional, tissue-based. The method, boiled down: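 Electrically stimulated guinea-pig ileum, where H3 receptors mediate inhibition of cholinergic neurogenic contractions. Agonist was (R)-α-methylhistamine. pKB ± SEM was estimated from single shifts of the agonist concentration-effect curve in at least four separate tissues, for compounds acting as surmountable antagonists. Compounds were given as dihydrochloride salts.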
Histamine H3 receptor (Cavia porcellus), sequence (Q9JI35 whole entry): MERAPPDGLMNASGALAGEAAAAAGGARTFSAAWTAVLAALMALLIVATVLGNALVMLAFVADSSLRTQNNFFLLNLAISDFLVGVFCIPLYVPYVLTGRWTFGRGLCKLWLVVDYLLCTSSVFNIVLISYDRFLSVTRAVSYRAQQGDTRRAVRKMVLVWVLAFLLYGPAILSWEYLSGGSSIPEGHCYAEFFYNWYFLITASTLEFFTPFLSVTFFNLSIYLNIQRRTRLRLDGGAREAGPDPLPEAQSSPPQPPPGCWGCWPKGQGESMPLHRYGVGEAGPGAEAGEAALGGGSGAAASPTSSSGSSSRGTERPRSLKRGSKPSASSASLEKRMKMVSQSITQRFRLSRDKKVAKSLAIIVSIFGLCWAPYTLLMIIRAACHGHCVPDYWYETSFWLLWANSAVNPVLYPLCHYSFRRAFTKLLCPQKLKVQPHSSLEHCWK

Assay [2] addresses T1, Histamine H3 receptor (Cavia porcellus, UniProt Q9JI35). The assay is described as follows: In vitro binding affinity for histamine H3 receptor was determined in guinea-pig cerebral cortex using [3H](R)-alpha-methylhistamine. It is filed as tissue-based.
The target of assay [3] is T1, Histamine H3 receptor. The assay is described as follows: In vitro binding affinity towards histamine H3 receptor was determined in guinea-pig cerebral cortex using [3H](R)-alpha-methylhistamine.

T1 sequence (Q9JI35 whole entry): as above

In assay [1], `N=C(NCCCCCN1CCCC1)NCC1CCCCCC1` showed a negative logarithm of the KB (pKB) of 7.67. For the same molecule, the affinity on Histamine H3 receptor [2] corresponds to a Ki of 3.55 nM.

As to `CN(C)CCCNS(=O)(=O)c1ccc2ccccc2c1`, the negative-log KB (pKB) in assay [1] was found to be 5.52. At Histamine H3 receptor [2], this molecule gave a Ki of 1000 nM.

In the case of `N=C(NCCCCCN1CCCCC1)NCC12CC3CC(CC(C3)C1)C2`, the pKB in assay [1] came to 8.14. The molecule also gave a Ki at Histamine H3 receptor [2] of 10.7 nM.

Molecule `N=C(N)N(CCCCCN1CCCC1)Cc1ccc(Cl)cc1` gave a pKB in assay [1] of 7.91. In addition, on Histamine H3 receptor [2], the inhibition constant (Ki) is 1.07 nM.

With `N=C(N)N(CCCCCCCCN1CCCC1)Cc1ccc(Cl)cc1`, the pKB in assay [1] came to 8.09. In addition, the Ki at Histamine H3 receptor [2] was 4.68 nM.

`N=C(NCCCCN1CCCC1)NCc1ccc(Cl)cc1`: the pKB in assay [1] is 7.32. For the same molecule, the inhibitory constant (Ki) at Histamine H3 receptor [2] is 5.13 nM.

For the molecule `O=S(=O)(NCCCN1CCCC1)c1ccc2ccccc2c1`, the pKB in assay [1] was 5.96. Also, at Histamine H3 receptor [2], the inhibition constant (Ki) is 324 nM.

As for `N=C(NCCCCCN1CCCC1)NCC1CCCCC1`, the negative-log KB (pKB) in assay [1] was 7.52. The same molecule showed a Ki on Histamine H3 receptor [2] of 1.41 nM.

`N=C(NCCCN1CCCC1)NCc1ccc(Br)cc1` showed a pKB in assay [1] of 6.45. At Histamine H3 receptor [2], this molecule showed an inhibition constant Ki of 4.68 nM.

The molecule `N=C(NCCCCCN1CCCCCC1)NCC12CC3CC(CC(C3)C1)C2` yielded a pKB in assay [1] of 7.84. Also, at Histamine H3 receptor [2], the inhibition constant Ki was 7.94 nM.

`N=C(NCCCN1CCCC1)NCc1ccccc1` displayed a pKB in assay [1] of 6.2. On Histamine H3 receptor [2], this molecule gave an inhibition constant (Ki) of 20 nM.

For the molecule `N=C(NCCCN1CCCC1)Nc1ccc(Cl)cc1`, the negative logarithm of the KB (pKB) in assay [1] amounted to 6.03. The inhibition constant (Ki) at Histamine H3 receptor [2] was 53.7 nM.

`N=C(N)N(CCCCCCCN1CCCC1)Cc1ccc(Cl)cc1` displayed a negative-log KB (pKB) in assay [1] of 8.38. Besides, the inhibition constant Ki on Histamine H3 receptor [2] is 2 nM.

In turn, `N=C(NCCCN1CCCC1)NCCc1ccc(Cl)cc1` yielded a pKB in assay [1] of 6.68. The same molecule had a Ki at Histamine H3 receptor [2] of 0.933 nM.

`N=C(NCCCCN1CCCC1)NCCc1ccc(Cl)cc1` yielded a pKB in assay [1] of 6.24. This molecule also showed a Ki at Histamine H3 receptor [2] of 6.76 nM.

As for `O=[N+]([O-])c1ccc(OCCCN2CCC(Nc3nc4ccccc4s3)CC2)cc1`, the affinity at Histamine H3 receptor [2], expressed as Ki, was 6.31 nM.

As for `N=C(NCCCN1CCCC1)NCc1cccc(Br)c1`, in assay [1], the negative-log KB (pKB) stood at 6.46. In addition, the affinity on Histamine H3 receptor [2], expressed as Ki, was 25.7 nM.

On to `N=C(N)N(CCCCN1CCCC1)Cc1ccc(Cl)cc1`, for which the pKB in assay [1] is 7.34. On Histamine H3 receptor [2], this molecule showed an inhibition constant Ki of 7.94 nM.

For the molecule `N=C(NCCCCCN1CCCC1)NCc1ccc(Cl)cc1`, the negative-log KB (pKB) in assay [1] is 7.3. The inhibition constant (Ki) on Histamine H3 receptor [2] is 5.37 nM.

In assay [1], `O=S(=O)(NCCCN1CCCC1)NCc1ccc(Cl)cc1` gave a negative-log KB (pKB) of 6.21. Further, the Ki on Histamine H3 receptor [2] is 229 nM.

Take `N=C(NCCCN1CCCC1)NCc1ccc(Cl)cc1`: in assay [1], the negative logarithm of the KB (pKB) worked out at 6.42. In addition, the Ki at Histamine H3 receptor [2] was 56.2 nM.

In the case of `N=C(NCCCCCN1CCCC1)NCC12CC3CC(CC(C3)C1)C2`, in assay [1], the pKB was 7.9. Also, on Histamine H3 receptor [2], the inhibition constant (Ki) is 3.55 nM.

In the case of `N=C(NCCCN1CCCC1)NCc1ccc(I)cc1`, in assay [1], the pKB was determined as 6.43. Also, affinity at Histamine H3 receptor [2] was put at a Ki of 53.7 nM.

On to `O=S(=O)(Cc1ccc(Cl)cc1)NCCCN1CCCC1`, for which, in assay [1], the negative-log KB (pKB) was found to be 6.24. The same molecule showed a Ki at Histamine H3 receptor [2] of 537 nM.

In assay [1], `COc1ccc(C/N=C(\N)NCCCN2CCCC2)cc1` had a pKB of 6.08. The molecule also showed a Ki on Histamine H3 receptor [2] of 83.2 nM.

Consider `N=C(NCCCCCN1CCCC1)NCCc1ccc(Cl)cc1`, for which the negative logarithm of the KB (pKB) in assay [1] stood at 7.06. The molecule also showed an inhibition constant Ki on Histamine H3 receptor [2] of 7.59 nM.

Molecule `N=C(NCCCN1CCCC1)NCc1ccc(C(F)(F)F)cc1` had a pKB in assay [1] of 6.1. On Histamine H3 receptor [2], this molecule had a Ki of 100 nM.

In the case of `O=[N+]([O-])c1ccc(OCCCCCN2CCCC2)cc1`, the affinity at Histamine H3 receptor [3], expressed as Ki, was 39 nM.

On to `N=C(NCCCCCN1CCCCCCC1)NCC12CC3CC(CC(C3)C1)C2`, for which the pKB in assay [1] was 7.37. The molecule further had a Ki on Histamine H3 receptor [2] of 30.2 nM.

With `N=C(NCCCN1CCCC1)NCc1ccccc1Br`, the pKB in assay [1] was 6.27. Also, the affinity on Histamine H3 receptor [2] corresponds to a Ki of 42.7 nM.

On to `CN(C)CCCSC(=N)N`, for which the negative-log KB (pKB) in assay [1] came out at 5.93. The molecule further showed a Ki at Histamine H3 receptor [2] of 47.9 nM.

The molecule `S=C(NCCCN1CCCC1)NCc1ccc(Cl)cc1` returned a pKB in assay [1] of 5.66. The Ki at Histamine H3 receptor [2] is 407 nM.

`N=C(N)N(CCCCCCN1CCCC1)Cc1ccc(Cl)cc1` showed a pKB in assay [1] of 8.39. Further, the Ki on Histamine H3 receptor [2] was 4.17 nM.

(Values after ChEMBL document CHEMBL1133103, “Design, synthesis, and structure-activity relationships of novel non-imidazole histamine H(3) receptor antagonists” (J Med Chem, 2000).)
